Source: ChEMBL document CHEMBL1926577, “Novel 1,3,4-heterodiazole analogues: synthesis and in-vitro antitumor activity” (2012)
The source made the active and inactive calls. The rule behind the calls is not given here.

Key:
Format in all cases: functional
[1] = test system: CCRF-CEM; experiment: Growth inhibition of human CCRF-CEM cells at 10 uM after 48 hrs by coulter counter method; settings: read-out: GI
In short: (§1)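 NCI 60-cell-line panel, single dose. Compound dissolved first in DMSO, then diluted in phosphate-buffered saline so that every final dilution held under 1% DMSO. Duplicate wells received cells at 6 × 10⁴ cells/ml. Controls held PBS/DMSO at the same dilution. Plates were incubated 48 h at 37 °C under 5% CO₂. Cells were then diluted 10-fold in saline and counted on a Coulter counter, with counts corrected for the dilution. Results are given as percent growth inhibition.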

[2] = test system: K562; experiment: Growth inhibition of human K562 cells at 10 uM after 48 hrs by coulter counter method; settings: K562, 48 h, read-out: GI; in short: as §1
[3] = test system: MOLT-4; experiment: Growth inhibition of human MOLT4 cells at 10 uM after 48 hrs by coulter counter method; settings: MOLT-4, 48 h, read-out: GI; in short: as §1
[4] = test system: A549; experiment: Growth inhibition of human A549 cells at 10 uM after 48 hrs by coulter counter method; settings: A549, 48 h, read-out: GI; in short: as §1
[5] = test system: NCI-H226; experiment: Growth inhibition of human NCI-H226 cells at 10 uM after 48 hrs by coulter counter method; settings: NCI-H226, 48 h, read-out: GI; in short: as §1
[6] = test system: NCI-H23; experiment: Growth inhibition of human NCI-H23 cells at 10 uM after 48 hrs by coulter counter method; settings: NCI-H23, 48 h, read-out: GI; in short: as §1
[7] = test system: HCT-15; experiment: Growth inhibition of human HCT15 cells at 10 uM after 48 hrs by coulter counter method; settings: HCT-15, 48 h, read-out: GI; in short: as §1
[8] = test system: KM12; experiment: Growth inhibition of human KM12 cells at 10 uM after 48 hrs by coulter counter method; settings: KM12, 48 h, read-out: GI; in short: as §1
[9] = test system: SF-295; experiment: Growth inhibition of human SF295 cells at 10 uM after 48 hrs by coulter counter method; settings: SF-295, 48 h, read-out: GI; in short: as §1
[10] = test system: LOX IMVI; experiment: Growth inhibition of human LOXIMVI cells at 10 uM after 48 hrs by coulter counter method; in short: as §1
[11] = test system: Malme-3M; experiment: Growth inhibition of human MALME-3M cells at 10 uM after 48 hrs by coulter counter method; in short: as §1
[12] = test system: SK-MEL-5; experiment: Growth inhibition of human SK-MEL-5 cells at 10 uM after 48 hrs by coulter counter method; settings: SK-MEL-5, 48 h, read-out: GI; in short: as §1
[13] = test system: UACC-257; experiment: Growth inhibition of human UACC257 cells at 10 uM after 48 hrs by coulter counter method; settings: UACC-257, 48 h, read-out: GI; in short: as §1
[14] = test system: ACHN; experiment: Growth inhibition of human ACHN cells at 10 uM after 48 hrs by coulter counter method; settings: read-out: GI; in short: as §1
[15] = test system: CAKI-1; experiment: Growth inhibition of human Caki1 cells at 10 uM after 48 hrs by coulter counter method; in short: as §1
[16] = test system: TK-10; experiment: Growth inhibition of human TK10 cells at 10 uM after 48 hrs by coulter counter method; settings: TK-10, 48 h, read-out: GI; in short: as §1
[17] = test system: BT-549; experiment: Growth inhibition of human BT549 cells at 10 uM after 48 hrs by coulter counter method; settings: BT-549, 48 h, read-out: GI; in short: as §1
[18] = test system: Melanoma cell; experiment: Growth inhibition of human Melanoma cells after 48 hrs by coulter counter method
In short: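 NCI 60-line panel cells. Compound is dissolved in DMSO and diluted in phosphate-buffered saline, with final DMSO below 1%. It is added in duplicate wells to cultures at 6 × 10⁴ cells/ml and held at 37 °C, 5% CO₂, humidified, for 48 h. Cells are diluted 10-fold in saline, counted by Coulter counter and dilution-corrected. Vehicle controls contain PBS plus DMSO.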

Compound: O=C1CN2N=C(c3ccccc3)SC2=N1
- inhibition of growth at 10 µM [1]: 88.2%
- inhibition of growth at 10 µM [2]: 34.8%
- inhibition of growth at 10 µM [3]: 37.5%
- inhibition of growth at 10 µM [4]: 39.2%
- inhibition of growth at 10 µM [5]: 27.7%
- inhibition of growth at 10 µM [6]: 21.6%
- inhibition of growth at 10 µM [7]: 44.8%
- inhibition of growth at 10 µM [8]: 21.8%
- inhibition of growth at 10 µM [9]: 90.6%
- growth inhibition (GI) [10]: Active
- growth inhibition (GI) [11]: Active
- inhibition of growth at 10 µM [12]: 35.2%
- inhibition of growth at 10 µM [13]: 48.4%
- inhibition of growth at 10 µM [14]: 29.5%
- growth inhibition (GI) [15]: Active
- inhibition of growth at 10 µM [16]: 25.4%
- inhibition of growth at 10 µM [17]: 53.4%
- GI50 [18]: 8 µM
- LC50 [18]: 51.4 µM
- TGI [18]: 20.1 µM
